# Published values of several laboratories.
# Protocols differ between the studies behind these lines.
# Target: Mitogen-activated protein kinase kinase kinase 10 (MAP3K10, Homo sapiens, UniProt Q02779)
observed,action,technique,tested at,endpoint,value,Compound
cell-free assay,,competition with immobilised ligand,0.1 µM,remaining binding,100%,Cn1nc(C(=O)NCc2ccc(C(=O)O)cc2)cc1-c1ccc2[nH]ccc2c1
enzyme activity,inhibitor,,1 µM,inhibition,8%,CN1CC(Oc2cnc(C#N)cc2-c2ccn3nc(NC(=O)C4CC4)cc3c2)C1
cell-free assay,,competition with immobilised ligand,1 µM,remaining binding,94%,O=C1NC(c2ccccn2)Sc2ccccc21 (stereo not drawn)
cell-free assay,,,0.5 µM,remaining signal,110%,Clc1ccc(Nc2nnc(Cc3ccncc3)c3ccccc23)cc1
cell-free assay,inhibitor,,20 µM,remaining signal,0%,Nc1ncnc2occ(-c3ccc(NC(=O)Nc4cc(C(F)(F)F)ccc4F)cc3)c12
cell-free assay,,,0.5 µM,remaining signal,30%,N#CCCc1ccc2c(c1)-c1[nH]c3ccc([N+](=O)[O-])cc3c1CC(=O)N2
cell-free assay,,competition with immobilised ligand,1 µM,remaining binding,99%,O=C(N1CCS(=O)(=O)CC1)N1C[C@H](c2ccc(OC(F)(F)F)cc2)C[C@H](c2nc(C3CC3)no2)C1
enzyme activity,inhibitor,radiometric,1 µM,remaining activity,91%,CC(C)(C)c1nc(-c2cccc(NS(=O)(=O)c3c(F)cccc3F)c2F)c(-c2ccnc(N)n2)s1
enzyme activity,inhibitor,,10 µM,remaining activity,90.8%,Cc1sc(C(=O)NC2COC2)cc1-n1cc(NC(=O)Nc2c(F)cccc2Cl)cn1
cell-free assay,,,0.5 µM,remaining signal,104%,CCN(CC)CCNC(=O)c1c(C)[nH]c(/C=C2\C(=O)Nc3ccc(F)cc32)c1C
cell-free assay,,competition with immobilised ligand,1 µM,remaining binding,75%,CS(=O)(=O)NCC[C@H](NC(=O)c1cncc2c1cnn2-c1ccc(F)cc1)c1ccnc(S(C)(=O)=O)c1
target engagement in cells,inhibitor,chemoproteomics,20 mM,inhibition,65.4%,CCCCNc1ncc2c(-c3ccc(F)cc3)nn(C[C@H]3CC[C@H](N)CC3)c2n1
enzyme activity,inhibitor,,1 µM,remaining activity,97%,COc1cc(Cl)c(C(=O)N[C@@H](CN[C@H]2CC[C@@H](N)CC2)Cc2ccc(C#N)cc2)cc1-c1ccc(CN[C@H](C)c2ccc(C)cc2)o1
cell-free assay,,,0.5 µM,remaining signal,101%,COc1cc2c(N3CCN(C(=O)Nc4ccc(OC(C)C)cc4)CC3)ncnc2cc1OCCCN1CCCCC1
cell-free assay,,competition with immobilised ligand,1 µM,remaining binding,100%,CCS(=O)(=O)c1cc2cc(C[C@](O)(CC(C)(C)c3ccc(F)cc3C(N)=O)C(F)(F)F)[nH]c2cn1
cell-free assay,,,0.5 µM,remaining signal,104%,CNC(=O)c1cc(Oc2ccc(NC(=O)Nc3ccc(Cl)c(C(F)(F)F)c3)cc2)ccn1
enzyme activity,inhibitor,,1 µM,remaining activity,85%,CC(C)(O)[C@H]1CC[C@H](Nc2ccc3ncc(-c4cccc(C(F)(F)F)c4)n3n2)CC1
enzyme activity,inhibitor,,5 µM,remaining activity,98.5%,O=C(Nc1cnn(-c2csc(C(=O)NC3COC3)c2)c1)Nc1ccccc1Cl
